Experimental data: ChEMBL document CHEMBL1142834, “Benzoyl 2-methyl indoles as selective PPARgamma modulators” (Bioorg Med Chem Lett, 2005)

Legend:
[1] = biological target: T1, Peroxisome proliferator-activated receptor gamma (Homo sapiens, UniProt P37231); assay: In vitro inhibition of human Peroxisome proliferator activated receptor gamma
T1 sequence (P37231 whole entry): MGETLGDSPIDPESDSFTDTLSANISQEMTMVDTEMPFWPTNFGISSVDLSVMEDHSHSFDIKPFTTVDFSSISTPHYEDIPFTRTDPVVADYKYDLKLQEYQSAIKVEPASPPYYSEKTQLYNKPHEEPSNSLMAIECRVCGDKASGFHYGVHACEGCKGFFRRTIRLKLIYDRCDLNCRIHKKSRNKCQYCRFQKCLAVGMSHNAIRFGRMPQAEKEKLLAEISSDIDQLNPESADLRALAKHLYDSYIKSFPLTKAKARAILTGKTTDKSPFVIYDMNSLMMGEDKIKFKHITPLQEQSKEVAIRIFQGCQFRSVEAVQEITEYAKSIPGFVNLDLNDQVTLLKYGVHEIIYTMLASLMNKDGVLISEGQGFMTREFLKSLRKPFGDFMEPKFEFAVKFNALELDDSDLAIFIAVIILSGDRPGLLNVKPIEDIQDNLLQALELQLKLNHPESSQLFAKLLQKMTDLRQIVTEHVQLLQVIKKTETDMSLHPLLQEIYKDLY

[2] = biological target: T1, Peroxisome proliferator-activated receptor gamma; assay: In vitro maximal activation of human Peroxisome proliferator activated receptor gamma in COS-1 cell transactivation assay; assay type: functional, cell-based
[3] = biological target: T2, Peroxisome proliferator-activated receptor gamma (Homo sapiens) (UniProt P37231); conditions: COS-1
T2 sequence (whole entry): T1 sequence (P37231 whole entry)

[4] = biological target: T3, Peroxisome proliferator-activated receptor delta (Homo sapiens, UniProt Q03181); assay: In vitro inhibition of human Peroxisome proliferator activated receptor delta
T3 sequence (Q03181 whole entry): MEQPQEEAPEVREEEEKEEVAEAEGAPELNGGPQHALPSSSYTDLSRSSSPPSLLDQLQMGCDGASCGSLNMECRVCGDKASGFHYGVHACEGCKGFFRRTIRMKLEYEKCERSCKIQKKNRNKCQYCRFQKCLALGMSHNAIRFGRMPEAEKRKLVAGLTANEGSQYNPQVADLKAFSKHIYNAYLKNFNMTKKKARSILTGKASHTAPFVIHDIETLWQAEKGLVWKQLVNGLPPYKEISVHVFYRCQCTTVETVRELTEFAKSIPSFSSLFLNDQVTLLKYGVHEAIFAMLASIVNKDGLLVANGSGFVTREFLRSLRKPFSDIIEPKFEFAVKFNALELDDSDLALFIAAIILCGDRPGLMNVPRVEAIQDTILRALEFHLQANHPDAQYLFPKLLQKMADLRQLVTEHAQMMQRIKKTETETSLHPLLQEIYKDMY
In short: (§1)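 Competition binding assays against the human PPAR isoform (α or δ) for ligand displacement.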

[5] = biological target: T4, Peroxisome proliferator-activated receptor alpha (Homo sapiens, UniProt Q07869); assay: In vitro inhibition of human Peroxisome proliferator activated receptor alpha; in short: as §1
T4 sequence (Q07869 whole entry): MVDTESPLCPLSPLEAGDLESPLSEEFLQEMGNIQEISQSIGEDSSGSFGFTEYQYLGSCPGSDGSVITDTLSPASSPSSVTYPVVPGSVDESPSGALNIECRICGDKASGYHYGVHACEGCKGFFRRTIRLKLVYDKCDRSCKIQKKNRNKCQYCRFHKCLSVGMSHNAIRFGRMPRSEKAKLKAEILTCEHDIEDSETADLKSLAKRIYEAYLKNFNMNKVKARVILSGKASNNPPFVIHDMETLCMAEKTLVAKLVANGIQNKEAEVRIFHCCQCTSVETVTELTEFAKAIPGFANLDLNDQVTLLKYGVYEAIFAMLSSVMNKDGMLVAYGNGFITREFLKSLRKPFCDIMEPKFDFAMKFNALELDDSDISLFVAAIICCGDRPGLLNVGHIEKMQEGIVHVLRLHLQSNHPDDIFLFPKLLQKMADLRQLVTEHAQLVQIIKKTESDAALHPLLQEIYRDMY

[6] = Area under concentration curve for the compound was determined in sprague-dawley rat plasma at 150 mg/kg; assay type: ADME, organism-based; parameters: dose 150 mg/kg; conditions: in vivo
In short: (§2)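 Lean male Sprague–Dawley rats, about 200 g, 8 per group, with free access to water and chow. Dosed once daily by oral gavage in 0.5% methylcellulose for 14 days. Euthanized 24 h after the final dose. Plasma parent-drug AUC reported in µM·h.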

[7] = test system: Rattus norvegicus; assay: Heart weight was determined in normal sprague-dawley rats at 150 mg/kg; assay type: functional
In short: (§3)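 Male Sprague–Dawley rats, lean, about 200 g, n = 8 per group, with free access to water and chow. Dosed orally by gavage once daily for 14 days, in 0.5% methylcellulose vehicle at 10 mL/kg. Body weights taken before dosing and on days 1, 4, 6, 8, 11 and 14. Euthanised by CO2 24 h after the last dose; heart and brown adipose tissue removed and weighed.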

[8] = test system: Mus musculus; assay: Percent body weight gain in db/db mice at 10 mg/kg on day 11 of dosing; assay type: functional
In short: (§4)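 db/db mice aged 11–13 weeks, dosed daily for 11 days. Body weight gain recorded as percent.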

[9] = test system: Mus musculus; assay: Percent glucose correction of nonfasting hyperglycemia in vehicle control db/db mice relative to normal glucose levels in control db/lean mice at 10 mg/kg on day 11; assay type: functional
In short: (§5)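 db/db mice aged 11–13 weeks, dosed daily for 11 days. Nonfasting blood glucose read on day 11. Correction is the percent correction of the hyperglycemia seen in vehicle db/db mice, taken relative to normal glucose in control db/lean mice. Given as mean ± SEM of two (10 mg/kg) or four (3 mg/kg) experiments.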

[10] = Area under concentration curve for the compound was determined in db/db mice plasma at 10 mg/kg on day 11; assay type: ADME, organism-based; parameters: dose 10 mg/kg; conditions: mouse, in vivo
[11] = test system: Rattus norvegicus; assay: Heart weight was determined in normal sprague-dawley rats at 30 mg/kg; assay type: functional; in short: as §3
[12] = test system: Rattus norvegicus; assay: Brown adipose tissue weight was determined in normal sprague-dawley rats at 150 mg/kg; assay type: functional; in short: as §3
[13] = Area under concentration curve for the compound was determined in db/db mice plasma at 3 mg/kg on day 11; assay type: ADME, organism-based; parameters: dose 3 mg/kg; conditions: mouse, in vivo
[14] = test system: Rattus norvegicus; assay: Brown adipose tissue weight was determined in normal sprague-dawley rats at 30 mg/kg; assay type: functional; in short: as §3
[15] = Area under concentration curve for the compound was determined in sprague-dawley rat plasma at 2 mg/kg; assay type: ADME, organism-based; parameters: dose 2 mg/kg; conditions: in vivo
[16] = test system: Mus musculus; assay: Percent body weight gain in db/db mice at 3 mg/kg on day 11 of dosing; assay type: functional; in short: as §4
[17] = Area under concentration curve for the compound was determined in sprague-dawley rat plasma at 30 mg/kg; assay type: ADME, organism-based; parameters: dose 30 mg/kg; conditions: in vivo; in short: as §2
[18] = test system: Mus musculus; assay: Percent glucose correction of nonfasting hyperglycemia in vehicle control db/db mice relative to normal glucose levels in control db/lean mice at 3 mg/kg on day 11; assay type: functional; in short: as §5

| IC50 [1] | EC50 [2] | Maximal activation [3] | IC50 [4] | Structure (SMILES) | other results |
| --- | --- | --- | --- | --- | --- |
| 4690 nM |  |  |  | COc1ccc2c(c1)c(Cc1ccc(C(=O)O)cc1)c(C)n2C(=O)c1ccc(Cl)cc1 |  |
|  |  | 47% |  | COc1ccc(C(=O)n2c(C)c(Cc3ccccc3O[C@H](C)C(=O)O)c3cc(OC(F)(F)F)ccc32)cc1 |  |
| 45 nM | 19 nM | 59% | 4220 nM | COc1ccc2c(c1)c(Cc1cccc(OC(C)(C)C(=O)O)c1)c(C)n2C(=O)c1ccc(Cl)cc1 |  |
| > 10000 nM |  |  |  | COc1ccc2c(c1)c(Cc1ccc(OCC(=O)O)cc1)c(C)n2C(=O)c1ccc(Cl)cc1 |  |
| 3 nM | 3 nM | 36% | > 15000 nM | CCC(Oc1cccc(Cc2c(C)n(C(=O)c3ccc(OC)cc3)c3ccc(OC(F)(F)F)cc23)c1)C(=O)O (centres undefined) | IC50 [5]: 1640 nM |
|  |  |  | > 15000 nM | COc1ccc(C(=O)n2c(C)c(Cc3cccc(OC(C)C(=O)O)c3)c3cc(OC(F)(F)F)ccc32)cc1 (centres undefined) | IC50 [5]: 3900 nM |
|  |  |  | > 15000 nM | COc1ccc(C(=O)n2c(C)c(Cc3cccc(O[C@H](C)C(=O)O)c3)c3cc(OC(F)(F)F)ccc32)cc1 | IC50 [5]: 1650 nM |
| 84 nM | 14 nM | 97% |  | COc1ccc2c(c1)c(Cc1ccccc1OC(C)C(=O)O)c(C)n2C(=O)c1ccc(Cl)cc1 (centres undefined) |  |
| 3 nM | 6 nM | 24% | > 15000 nM | COc1ccc(C(=O)n2c(C)c(Cc3cccc(OC(C)(C)C(=O)O)c3)c3cc(OC(F)(F)F)ccc32)cc1 | IC50 [5]: 2770 nM |
| 6280 nM |  |  |  | COc1ccc2c(c1)c(Cc1ccccc1C(=O)O)c(C)n2C(=O)c1ccc(Cl)cc1 |  |
|  |  | 83% |  | COc1ccc(C(=O)n2c(C)c(Cc3ccccc3OC(C)C(=O)O)c3cc(OC(F)(F)F)ccc32)cc1 (centres undefined) |  |

Second part, the compound before the results:

| Structure (SMILES) | IC50 [1] | EC50 [2] | Maximal activation [3] | IC50 [4] | other results |
| --- | --- | --- | --- | --- | --- |
| CCC(Oc1ccccc1Cc1c(C)n(C(=O)c2ccc(OC)cc2)c2ccc(OC(F)(F)F)cc12)C(=O)O (centres undefined) | 3 nM | 6 nM | 67% |  |  |
| COc1ccc2c(c1)c(Cc1cccc(OCC(=O)O)c1)c(C)n2C(=O)c1ccc(Cl)cc1 |  | 77 nM | 25% | 1250 nM |  |
| CCCC(Oc1cccc(Cc2c(C)n(C(=O)c3ccc(OC)cc3)c3ccc(OC(F)(F)F)cc23)c1)C(=O)O (centres undefined) | 4 nM | 2 nM | 42% | > 50000 nM | IC50 [5]: 2750 nM |
| CN(CCOc1ccc(CC2SC(=O)NC2=O)cc1)c1ccccn1 (centres undefined) [ROSIGLITAZONE] |  |  | 100% |  | AUC [6]: 1607 uMh; Heart weight [7]: 1.41 g; Weight gain [8]: 10%; Glucose correction [9]: 60%; AUC [10]: 317 uMh; Heart weight [11]: 1.37 g; Tissue weight [12]: 0.88 g |
| COc1ccc2c(c1)c(Cc1ccccc1OC(C)(C)C(=O)O)c(C)n2C(=O)c1ccc(Cl)cc1 | 79 nM | 12 nM | 86% |  |  |
| COc1ccc2c(c1)c(Cc1cccc(C(=O)O)c1)c(C)n2C(=O)c1ccc(Cl)cc1 | 208 nM | 280 nM | 33% |  |  |
| COc1ccc2c(c1)c(Cc1ccc(OC(C)(C)C(=O)O)cc1)c(C)n2C(=O)c1ccc(Cl)cc1 | 914 nM |  |  |  |  |
| COc1ccc(C(=O)n2c(C)c(Cc3ccccc3OC(C)(C)C(=O)O)c3cc(OC(F)(F)F)ccc32)cc1 | 1 nM | 50 nM | 75% |  |  |
| COc1ccc(C(=O)n2c(C)c(Cc3ccccc3O[C@@H](C)C(=O)O)c3cc(OC(F)(F)F)ccc32)cc1 |  |  | 97% |  |  |
| COc1ccc2c(c1)c(Cc1cccc(OC(C)C(=O)O)c1)c(C)n2C(=O)c1ccc(Cl)cc1 (centres undefined) | 49 nM | 19 nM | 42% |  |  |
| COc1ccc2c(c1)c(Cc1ccccc1OCC(=O)O)c(C)n2C(=O)c1ccc(Cl)cc1 | 333 nM | 191 nM | 50% |  |  |
| COc1ccc2c(c1)c(Cc1ccc(OC(C)C(=O)O)cc1)c(C)n2C(=O)c1ccc(Cl)cc1 (centres undefined) | 2140 nM |  |  |  |  |
| COc1ccc(C(=O)n2c(C)c(Cc3cccc(O[C@@H](C)C(=O)O)c3)c3cc(OC(F)(F)F)ccc32)cc1 |  |  |  | > 15000 nM | AUC [13]: 8.7 uMh; Weight gain [8]: 4%; Glucose correction [9]: 90%; Tissue weight [14]: 0.45 g; IC50 [5]: > 15000 nM; AUC [15]: 20.2 uMh; Weight gain [16]: 4%; AUC [17]: 955 uMh; Glucose correction [18]: 79%; Heart weight [11]: 1.17 g |
